Assay results: ChEMBL document CHEMBL5058577, “EUbOPEN Chemogenomics Library 2 (Multiplex)” (2022)

System: U2OS
Assay: Multiplex assay against U2OS
Format: toxicity, cell-based
Details: human
Outline: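 Cells stained live at seeding with Hoechst33342, BioTracker Green Microtubule Cytoskeleton Dye, MitoTracker Red and Annexin V Alexa Fluor 680 were imaged on a CQ1 microscope at 37°C and 5% CO2 after compound addition. Their classification by CellPathfinder machine-learning gating ran from Hoechst high-intensity objects versus normal cells, to healthy, pyknosed or fragmented nuclei among normal cells, to mitotic or apoptotic among pyknosed cells. Tubulin, mitochondrial-mass and membrane-permeability phenotypes are per cents of healthy-nucleus cells.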

[1] = 12 h, 1 µM, compound concentration 1 uM, replicate 1
[2] = 12 h, 1 µM, compound concentration 1 uM, replicate 2
[3] = 12 h, 10 µM, compound concentration 10 uM, replicate 1
[4] = 12 h, 10 µM, compound concentration 10 uM, replicate 2
[5] = 24 h, 1 µM, compound concentration 1 uM, replicate 1
[6] = 24 h, 1 µM, compound concentration 1 uM, replicate 2
[7] = 24 h, 10 µM, compound concentration 10 uM, replicate 1
[8] = 24 h, 10 µM, compound concentration 10 uM, replicate 2
[9] = 48 h, 1 µM, compound concentration 1 uM, replicate 1
[10] = 48 h, 1 µM, compound concentration 1 uM, replicate 2
[11] = 48 h, 10 µM, compound concentration 10 uM, replicate 1
[12] = 48 h, 10 µM, compound concentration 10 uM, replicate 2

SMILES: CN1CCN(c2nc3cc(C(F)(F)F)ccc3n3cccc23)CC1.O=C(O)/C=C\C(=O)O.O=C(O)/C=C\C(=O)O
- Population Apoptotic (%) [1]: 77%
- Population Fragmented Nuclei (%) [1]: 17%
- Population Healthy Nuclei (%) [1]: 75%
- Population Hoechst High Intensity Objects (%) [1]: 1%
- Population Membrane Permeable-Phenotype (%) [1]: 4%
- Population Mitochondria Different-Phenotype (%) [1]: 0%
- Population Mitotic Cells (%) [1]: 22%
- Population Normal (%) [1]: 98%
- Population Pyknosed Nuclei (%) [1]: 6%
- Population Tubulin-Different-Phenotype (%) [1]: 1%
- Total Cell Count [1]: 266
- Population Apoptotic (%) [2]: 100%
- Population Fragmented Nuclei (%) [2]: 18%
- Population Healthy Nuclei (%) [2]: 73%
- Population Hoechst High Intensity Objects (%) [2]: 0%
- Population Membrane Permeable-Phenotype (%) [2]: 8%
- Population Mitochondria Different-Phenotype (%) [2]: 2%
- Population Mitotic Cells (%) [2]: 0%
- Population Normal (%) [2]: 99%
- Population Pyknosed Nuclei (%) [2]: 8%
- Population Tubulin-Different-Phenotype (%) [2]: 3%
- Total Cell Count [2]: 111
- Population Apoptotic (%) [3]: 66%
- Population Fragmented Nuclei (%) [3]: 31%
- Population Healthy Nuclei (%) [3]: 53%
- Population Hoechst High Intensity Objects (%) [3]: 1%
- Population Membrane Permeable-Phenotype (%) [3]: 18%
- Population Mitochondria Different-Phenotype (%) [3]: 45%
- Population Mitotic Cells (%) [3]: 33%
- Population Normal (%) [3]: 98%
- Population Pyknosed Nuclei (%) [3]: 15%
- Population Tubulin-Different-Phenotype (%) [3]: 19%
- Total Cell Count [3]: 218
- Population Apoptotic (%) [4]: 88%
- Population Fragmented Nuclei (%) [4]: 25%
- Population Healthy Nuclei (%) [4]: 68%
- Population Hoechst High Intensity Objects (%) [4]: 2%
- Population Membrane Permeable-Phenotype (%) [4]: 13%
- Population Mitochondria Different-Phenotype (%) [4]: 41%
- Population Mitotic Cells (%) [4]: 11%
- Population Normal (%) [4]: 97%
- Population Pyknosed Nuclei (%) [4]: 6%
- Population Tubulin-Different-Phenotype (%) [4]: 21%
- Total Cell Count [4]: 135
- Population Apoptotic (%) [5]: 85%
- Population Fragmented Nuclei (%) [5]: 17%
- Population Healthy Nuclei (%) [5]: 73%
- Population Hoechst High Intensity Objects (%) [5]: 2%
- Population Membrane Permeable-Phenotype (%) [5]: 5%
- Population Mitochondria Different-Phenotype (%) [5]: 1%
- Population Mitotic Cells (%) [5]: 14%
- Population Normal (%) [5]: 97%
- Population Pyknosed Nuclei (%) [5]: 9%
- Population Tubulin-Different-Phenotype (%) [5]: 3%
- Total Cell Count [5]: 300
- Population Apoptotic (%) [6]: 92%
- Population Fragmented Nuclei (%) [6]: 13%
- Population Healthy Nuclei (%) [6]: 77%
- Population Hoechst High Intensity Objects (%) [6]: 0%
- Population Membrane Permeable-Phenotype (%) [6]: 8%
- Population Mitochondria Different-Phenotype (%) [6]: 4%
- Population Mitotic Cells (%) [6]: 7%
- Population Normal (%) [6]: 99%
- Population Tubulin-Different-Phenotype (%) [6]: 4%
- Total Cell Count [6]: 136
- Population Apoptotic (%) [7]: 76%
- Population Fragmented Nuclei (%) [7]: 31%
- Population Healthy Nuclei (%) [7]: 57%
- Population Hoechst High Intensity Objects (%) [7]: 3%
- Population Membrane Permeable-Phenotype (%) [7]: 16%
- Population Mitochondria Different-Phenotype (%) [7]: 41%
- Population Mitotic Cells (%) [7]: 24%
- Population Normal (%) [7]: 96%
- Population Pyknosed Nuclei (%) [7]: 10%
- Population Tubulin-Different-Phenotype (%) [7]: 14%
- Total Cell Count [7]: 244
- Population Apoptotic (%) [8]: 78%
- Population Fragmented Nuclei (%) [8]: 19%
- Population Healthy Nuclei (%) [8]: 71%
- Population Membrane Permeable-Phenotype (%) [8]: 17%
- Population Mitochondria Different-Phenotype (%) [8]: 36%
- Population Mitotic Cells (%) [8]: 21%
- Population Pyknosed Nuclei (%) [8]: 9%
- Population Tubulin-Different-Phenotype (%) [8]: 16%
- Total Cell Count [8]: 156
- Population Apoptotic (%) [9]: 87%
- Population Fragmented Nuclei (%) [9]: 14%
- Population Healthy Nuclei (%) [9]: 77%
- Population Hoechst High Intensity Objects (%) [9]: 2%
- Population Membrane Permeable-Phenotype (%) [9]: 4%
- Population Mitochondria Different-Phenotype (%) [9]: 0%
- Population Mitotic Cells (%) [9]: 12%
- Population Normal (%) [9]: 97%
- Population Pyknosed Nuclei (%) [9]: 7%
- Population Tubulin-Different-Phenotype (%) [9]: 2%
- Total Cell Count [9]: 447
- Population Apoptotic (%) [10]: 85%
- Population Fragmented Nuclei (%) [10]: 17%
- Population Healthy Nuclei (%) [10]: 75%
- Population Hoechst High Intensity Objects (%) [10]: 1%
- Population Membrane Permeable-Phenotype (%) [10]: 6%
- Population Mitochondria Different-Phenotype (%) [10]: 5%
- Population Mitotic Cells (%) [10]: 14%
- Population Normal (%) [10]: 98%
- Population Tubulin-Different-Phenotype (%) [10]: 3%
- Total Cell Count [10]: 187
- Population Apoptotic (%) [11]: 78%
- Population Fragmented Nuclei (%) [11]: 31%
- Population Healthy Nuclei (%) [11]: 52%
- Population Hoechst High Intensity Objects (%) [11]: 4%
- Population Membrane Permeable-Phenotype (%) [11]: 16%
- Population Mitochondria Different-Phenotype (%) [11]: 17%
- Population Mitotic Cells (%) [11]: 21%
- Population Normal (%) [11]: 95%
- Population Pyknosed Nuclei (%) [11]: 16%
- Population Tubulin-Different-Phenotype (%) [11]: 12%
- Total Cell Count [11]: 299
- Population Apoptotic (%) [12]: 81%
- Population Fragmented Nuclei (%) [12]: 21%
- Population Healthy Nuclei (%) [12]: 67%
- Population Hoechst High Intensity Objects (%) [12]: 3%
- Population Membrane Permeable-Phenotype (%) [12]: 10%
- Population Mitochondria Different-Phenotype (%) [12]: 16%
- Population Mitotic Cells (%) [12]: 18%
- Population Normal (%) [12]: 96%
- Population Pyknosed Nuclei (%) [12]: 11%
- Population Tubulin-Different-Phenotype (%) [12]: 9%
- Total Cell Count [12]: 202
